Consider 18 compounds from ChEMBL document CHEMBL1135246, “Structure-activity study of L-cysteine-based N-type calcium channel blockers: optimization of N- and C-terminal substituents” (Bioorg Med Chem Lett, 2002).

Assay [1] addresses Voltage-dependent N-type calcium channel subunit alpha-1B (Homo sapiens, UniProt Q00975). Put plainly: In vitro inhibition of N-type calcium channels in IMR-32 cells. The class given is cell-based. The method in brief:
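N-type channel block was assessed in IMR-32 cells. Cells in suspension were loaded with fura-2/AM for 30 min at 37 °C, and calcium influx ([Ca²⁺]i) was measured. IC50 values are means of multiple determinations, each performed in duplicate.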

In assay [2] the test system is L-type calcium channel (Mus musculus). Description: In vitro inhibition of L-type calcium channels in AtT-20 cells. Conditions: att20.
Assay [3] is described as follows: In vitro inhibition of L-type calcium channels in AtT-20 cells. The class given is functional, cell-based, Mus musculus. Conditions: att20. The method in brief: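 Mouse pituitary tumour AtT-20/D16v-F2 cells, grown in DMEM with 10% FBS and penicillin–streptomycin, served as the L-type channel source. Cells in suspension were loaded with fura-2/AM for 30 min at 37 °C, and calcium influx ([Ca²⁺]i) was read fluorometrically. IC50 values are means of multiple determinations, each run in duplicate.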

Sequence of Voltage-dependent N-type calcium channel subunit alpha-1B (Q00975 whole entry): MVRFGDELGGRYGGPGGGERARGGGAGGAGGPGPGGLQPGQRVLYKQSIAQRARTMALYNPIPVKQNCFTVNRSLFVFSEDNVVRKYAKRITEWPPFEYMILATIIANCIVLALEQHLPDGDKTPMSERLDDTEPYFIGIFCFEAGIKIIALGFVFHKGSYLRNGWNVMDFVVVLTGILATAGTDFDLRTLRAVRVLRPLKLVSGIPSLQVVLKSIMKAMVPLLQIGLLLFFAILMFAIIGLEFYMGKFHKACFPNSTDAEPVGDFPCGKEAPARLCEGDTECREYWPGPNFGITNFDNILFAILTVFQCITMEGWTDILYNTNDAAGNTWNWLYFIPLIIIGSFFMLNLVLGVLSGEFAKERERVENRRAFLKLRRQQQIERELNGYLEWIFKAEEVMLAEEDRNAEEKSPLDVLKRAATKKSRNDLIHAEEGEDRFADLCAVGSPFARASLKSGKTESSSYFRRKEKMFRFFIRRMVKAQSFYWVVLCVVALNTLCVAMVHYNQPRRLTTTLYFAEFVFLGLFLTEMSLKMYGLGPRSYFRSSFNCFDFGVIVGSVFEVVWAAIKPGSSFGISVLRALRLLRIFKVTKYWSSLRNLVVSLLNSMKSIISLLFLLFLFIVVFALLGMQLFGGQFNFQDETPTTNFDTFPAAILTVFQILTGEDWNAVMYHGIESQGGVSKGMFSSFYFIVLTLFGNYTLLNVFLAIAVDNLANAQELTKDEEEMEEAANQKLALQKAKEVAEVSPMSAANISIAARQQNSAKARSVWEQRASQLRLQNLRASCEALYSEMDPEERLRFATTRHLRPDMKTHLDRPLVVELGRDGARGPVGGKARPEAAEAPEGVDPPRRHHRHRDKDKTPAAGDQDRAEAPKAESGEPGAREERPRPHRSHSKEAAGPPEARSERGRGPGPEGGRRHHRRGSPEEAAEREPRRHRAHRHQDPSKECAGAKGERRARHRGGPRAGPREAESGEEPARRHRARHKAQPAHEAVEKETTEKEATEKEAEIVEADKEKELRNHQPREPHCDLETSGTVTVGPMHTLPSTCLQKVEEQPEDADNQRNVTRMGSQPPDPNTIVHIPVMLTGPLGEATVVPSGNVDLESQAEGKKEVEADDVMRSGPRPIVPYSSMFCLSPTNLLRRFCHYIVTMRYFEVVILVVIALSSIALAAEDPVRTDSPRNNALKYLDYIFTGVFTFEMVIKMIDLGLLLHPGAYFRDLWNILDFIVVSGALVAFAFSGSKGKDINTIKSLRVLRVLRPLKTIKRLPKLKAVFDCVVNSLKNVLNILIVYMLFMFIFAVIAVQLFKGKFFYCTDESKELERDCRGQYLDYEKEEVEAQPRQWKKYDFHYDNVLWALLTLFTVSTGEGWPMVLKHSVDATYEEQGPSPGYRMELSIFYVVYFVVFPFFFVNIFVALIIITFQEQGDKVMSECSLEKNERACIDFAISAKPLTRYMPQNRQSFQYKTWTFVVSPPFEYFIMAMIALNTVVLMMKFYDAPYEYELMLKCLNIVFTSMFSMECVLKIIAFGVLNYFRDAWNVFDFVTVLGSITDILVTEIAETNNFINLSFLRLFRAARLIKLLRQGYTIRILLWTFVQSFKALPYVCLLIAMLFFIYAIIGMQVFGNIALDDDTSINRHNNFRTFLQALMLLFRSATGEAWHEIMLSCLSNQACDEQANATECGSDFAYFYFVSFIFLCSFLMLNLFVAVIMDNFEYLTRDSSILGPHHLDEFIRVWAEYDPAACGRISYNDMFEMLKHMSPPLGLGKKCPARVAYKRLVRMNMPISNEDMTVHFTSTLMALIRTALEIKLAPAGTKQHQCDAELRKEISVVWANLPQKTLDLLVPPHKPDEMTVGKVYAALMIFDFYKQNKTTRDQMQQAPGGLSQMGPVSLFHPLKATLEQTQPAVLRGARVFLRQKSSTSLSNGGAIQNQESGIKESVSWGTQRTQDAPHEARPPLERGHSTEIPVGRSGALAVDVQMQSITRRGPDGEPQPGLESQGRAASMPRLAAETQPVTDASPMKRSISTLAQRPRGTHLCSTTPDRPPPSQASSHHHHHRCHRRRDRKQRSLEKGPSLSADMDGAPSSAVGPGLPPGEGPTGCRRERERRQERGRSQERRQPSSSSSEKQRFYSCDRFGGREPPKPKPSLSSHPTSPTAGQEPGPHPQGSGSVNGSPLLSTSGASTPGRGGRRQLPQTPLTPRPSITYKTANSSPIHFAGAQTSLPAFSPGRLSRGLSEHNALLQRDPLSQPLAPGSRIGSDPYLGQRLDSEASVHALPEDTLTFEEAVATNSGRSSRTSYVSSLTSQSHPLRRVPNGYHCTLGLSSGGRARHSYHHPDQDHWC

Take `O=C(NCc1ccc(Oc2ccccc2)cc1)[C@H](CSCC1CCCCC1)NC(=O)[C@@H]1CSCN1CCO`: the IC50 in assay [1] was 350 nM; in assay [2] it was 1100 nM.
In the same order, the values of `C=CCOC(=O)N1CSC[C@H]1C(=O)N[C@@H](CSCC1CCCCC1)C(=O)NCc1ccc(Oc2ccccc2)cc1` are 330 nM and 440 nM.
On the same counts, the results for `CC(C)(C)OC(=O)N1CSC[C@H]1C(=O)N[C@@H](CSCC1CCCCC1)C(=O)NCc1ccc(O)cc1` are 1800 nM and 2800 nM.
Consider `COc1ccc(CNC(=O)[C@H](CSCC2CCCCC2)NC(=O)C2CCCCC2)cc1`, for which the IC50 in assay [3] turned out to be 1900 nM; in assay [1], 1300 nM.
For the compound `COc1ccc(CNC(=O)[C@H](CSCC2CCCCC2)NC(=O)OCC(C)C)cc1`, the values for the IC50 in assay [3] and in assay [1] were 1500 nM and 720 nM, respectively.
For `COCC(=O)N1CSC[C@H]1C(=O)N[C@@H](CSCC1CCCCC1)C(=O)NCc1ccc(Oc2ccccc2)cc1`, the values for the IC50 in assay [1] and in assay [2] were 120 nM and 930 nM, respectively.
Consider `COc1ccc(CNC(=O)[C@@H](N)CSCC2CCCCC2)cc1`, for which the IC50 in assay [1] was determined as 5800 nM.
On to `COC(=O)N1CSC[C@H]1C(=O)N[C@@H](CSCC1CCCCC1)C(=O)NCc1ccc(Oc2ccccc2)cc1`, for which the IC50 was 120 nM in assay [1] and 870 nM in assay [2].
With `COc1ccc(CNC(=O)[C@H](CSCC2CCCCC2)NC(=O)c2cscn2)cc1`, the IC50 came out at 2700 nM in assay [3] and 1900 nM in assay [1].
On to `CC(C)(C)OC(=O)N1CSC[C@H]1C(=O)N[C@@H](CSCC1CCCCC1)C(=O)NCc1ccc(Oc2ccccc2)cc1`, for which the IC50 in assay [2] was 1700 nM.
Regarding `O=C(N[C@@H](CSCC1CCCCC1)C(=O)NCc1ccc(Oc2ccccc2)cc1)[C@@H]1CSCN1`, the IC50 came to 290 nM in assay [1] and 2000 nM in assay [2].
In the same order, the values of `CC(C)(C)OC(=O)N1CSC[C@H]1C(=O)N[C@@H](CSCC1CCCCC1)C(=O)NCc1ccc(OCc2ccccc2)cc1` are 500 nM and 1500 nM.
On the same counts, the results for `CN(C)c1ccc(CNC(=O)[C@H](CSCC2CCCCC2)NC(=O)[C@@H]2CSCN2C(=O)OC(C)(C)C)cc1` are 610 nM and 950 nM.
For `CC(C)COC(=O)N1CSC[C@H]1C(=O)N[C@@H](CSCC1CCCCC1)C(=O)NCc1ccc(Oc2ccccc2)cc1`, the values for the IC50 in assay [1] and in assay [2] were 360 nM and 1200 nM, respectively.
In the case of `COc1ccc(CNC(=O)[C@H](CSCC2CCCCC2)NC(=O)C2CCCC2)cc1`, the IC50 in assay [3] was 2300 nM; in assay [1], 920 nM.
As for `COc1ccc(CNC(=O)[C@H](CSCC2CCCCC2)NC(=O)CC(C)C)cc1`, the IC50 in assay [3] was determined as 2700 nM; in assay [1], 1200 nM.
`CC(C)(C)OC(=O)N1CSC[C@H]1C(=O)N[C@@H](CSCC1CCCCC1)C(=O)NCc1ccc([N+](=O)[O-])cc1`: the IC50 is 600 nM in assay [1] and 500 nM in assay [2].
In the same order, the values of `COCCN1CSC[C@H]1C(=O)N[C@@H](CSCC1CCCCC1)C(=O)NCc1ccc(Oc2ccccc2)cc1` are 200 nM and 600 nM.

What is called IC50 is the concentration needed to halve the response being measured.
